From ChEMBL document CHEMBL1133378, “Synthesis and evaluation of daunorubicin-paclitaxel dimers” (Bioorg Med Chem Lett, 2000)

Legend:
Type in all cases: functional, cell-based
Conditions in all cases: Homo sapiens
[1] = system: MES-SA/Dx5; experiment: The compound was evaluated for the growth inhibition of Dx5 cell lines using MTT assay.
How it was run: (§1)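 MTT assay: MES-SA (uterine tumor) or P-gp-overexpressing MES-SA/Dx5 cells seeded at 80,000 cells/mL, grown 24 h at 37 C in humidified 5% CO2, then drug-exposed at serial dilutions for 72 h. MTT (5 mg/mL stock in PBS) added for 3 h, formazan dissolved in 0.1 N HCl-isopropanol, absorbance read at 570 nm. IC50 from plotted data, mean of 8-16 determinations.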

[2] = system: MES-SA/Dx5; experiment: The compound was evaluated for the growth inhibition of Dx5 w/PSC cell lines using MTT assay.; how it was run: as §1
[3] = system: MES-SA; experiment: The compound was evaluated for the growth inhibition of MES-SA uterine tumor cell lines using MTT assay.; how it was run: as §1

Structure (SMILES) | IC50 [1] | IC50 [2] | IC50 [3]
COc1cccc2c1C(=O)c1c(O)c3c(c(O)c1C2=O)C[C@@](O)(C(C)=O)C[C@@H]3OC1CC(NC(=O)c2ccccc2C(=O)NCCC(=O)O[C@@H]2C[C@@H]3OC[C@]3(OC(C)=O)C3[C@@H](OC(=O)c4ccccc4)[C@@]4(O)C[C@@H](OC(=O)[C@@H](O)[C@H](NC(=O)c5ccccc5)c5ccccc5)C(C)=C([C@H](OC(C)=O)C(=O)[C@]32C)C4(C)C)C(O)C(C)O1 (stereo partly specified) | 16 µM | 0.036 µM | 0.099 µM
COc1cccc2c1C(=O)c1c(O)c3c(c(O)c1C2=O)C[C@@](O)(C(C)=O)C[C@@H]3OC1CC(NC(=O)CCCC(=O)NCCC(=O)O[C@@H]2C[C@@H]3OC[C@]3(OC(C)=O)C3[C@@H](OC(=O)c4ccccc4)[C@@]4(O)C[C@@H](OC(=O)[C@@H](O)[C@H](NC(=O)c5ccccc5)c5ccccc5)C(C)=C([C@H](OC(C)=O)C(=O)[C@]32C)C4(C)C)C(O)C(C)O1 (stereo partly specified) | > 50 µM | 1.1 µM | 0.95 µM
COc1cccc2c1C(=O)c1c(O)c3c(c(O)c1C2=O)C[C@@](O)(C(C)=O)C[C@@H]3OC1CC(NC(=O)c2ccc(C(=O)NCCC(=O)O[C@@H]3C[C@@H]4OC[C@]4(OC(C)=O)C4[C@@H](OC(=O)c5ccccc5)[C@@]5(O)C[C@@H](OC(=O)[C@@H](O)[C@H](NC(=O)c6ccccc6)c6ccccc6)C(C)=C([C@H](OC(C)=O)C(=O)[C@]43C)C5(C)C)cc2)C(O)C(C)O1 (stereo partly specified) | 10 µM | 1 µM | 1 µM
COc1cccc2c1C(=O)c1c(O)c3c(c(O)c1C2=O)C[C@@](O)(C(C)=O)C[C@@H]3OC1CC(NC(=O)CCCCC(=O)NCCC(=O)O[C@@H]2C[C@@H]3OC[C@]3(OC(C)=O)C3[C@@H](OC(=O)c4ccccc4)[C@@]4(O)C[C@@H](OC(=O)[C@@H](O)[C@H](NC(=O)c5ccccc5)c5ccccc5)C(C)=C([C@H](OC(C)=O)C(=O)[C@]32C)C4(C)C)C(O)C(C)O1 (stereo partly specified) | > 50 µM |  | 2.3 µM
COc1cccc2c1C(=O)c1c(O)c3c(c(O)c1C2=O)C[C@@](O)(C(C)=O)C[C@@H]3OC1CC(NC(=O)CCC(=O)NCCC(=O)O[C@@H]2C[C@@H]3OC[C@]3(OC(C)=O)C3[C@@H](OC(=O)c4ccccc4)[C@@]4(O)C[C@@H](OC(=O)[C@@H](O)[C@H](NC(=O)c5ccccc5)c5ccccc5)C(C)=C([C@H](OC(C)=O)C(=O)[C@]32C)C4(C)C)C(O)C(C)O1 (stereo partly specified) | > 50 µM |  | 0.7 µM
COc1cccc2c1C(=O)c1c(O)c3c(c(O)c1C2=O)C[C@@](O)(C(C)=O)C[C@@H]3O[C@H]1C[C@H](N)[C@H](O)[C@H](C)O1 [DAUNORUBICIN] | 2 µM | 0.014 µM | 0.021 µM
CC(=O)O[C@H]1C(=O)[C@@]2(C)C([C@H](OC(=O)c3ccccc3)[C@]3(O)C[C@H](OC(=O)[C@H](O)[C@@H](NC(=O)c4ccccc4)c4ccccc4)C(C)=C1C3(C)C)[C@]1(OC(C)=O)CO[C@@H]1C[C@@H]2O.COc1cccc2c1C(=O)c1c(O)c3c(c(O)c1C2=O)C[C@@](O)(C(C)=O)C[C@@H]3OC1CC(N)C(O)C(C)O1 (stereo partly specified) [MIXTURE OF DAUNORUBICIN AND PACLITAXEL] | 1 µM |  | 0.011 µM
CC(=O)O[C@H]1C(=O)[C@@]2(C)[C@H]([C@H](OC(=O)c3ccccc3)[C@]3(O)C[C@H](OC(=O)[C@H](O)[C@@H](NC(=O)c4ccccc4)c4ccccc4)C(C)=C1C3(C)C)[C@]1(OC(C)=O)CO[C@@H]1C[C@@H]2O [PACLITAXEL] | 2.7 µM | 0.0003 µM | 0.0006 µM
